An excerpt weighted towards active compounds, which were near 1.3% of everything screened.
FN deposit inh = fibronectin deposition inhibition | AH1F fibroblasts, Alexa488-fibronectin deposition fluorescence, overnight | inhibition, % at 12.6 µM | 350,000 compounds, 0.086% hits;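 active = mean inhibition across replicates of 30% or more, regardless of how many single replicates reach that level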;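 note: positive control wells lacked labelled fibronectin entirely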
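test system = AH1F fibroblasts assembling fluorescent fibronectin matrix | quantity = 10000 AH1F cells per well | buffer or medium = DMEM plus 2% serum, read in PBS | doses = single dose, pinned | incubation = 1 h cell attachment, overnight exposure to compound and label | detection = fluorescence at 485 nm excitation, 525 nm emission | read-out basis = inhibition from reduced deposited-fibronectin fluorescence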
RAD52 inh = blocks human RAD52 DNA annealing; P43351; recombinant RAD52 DNA annealing, FRET fluorescence; inhibition, % at 18.7 µM; 360,000 compounds, 0.46% hits;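 active = every replicate showing at least 50% inhibition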
Target sequence (P43351 whole entry, looked up): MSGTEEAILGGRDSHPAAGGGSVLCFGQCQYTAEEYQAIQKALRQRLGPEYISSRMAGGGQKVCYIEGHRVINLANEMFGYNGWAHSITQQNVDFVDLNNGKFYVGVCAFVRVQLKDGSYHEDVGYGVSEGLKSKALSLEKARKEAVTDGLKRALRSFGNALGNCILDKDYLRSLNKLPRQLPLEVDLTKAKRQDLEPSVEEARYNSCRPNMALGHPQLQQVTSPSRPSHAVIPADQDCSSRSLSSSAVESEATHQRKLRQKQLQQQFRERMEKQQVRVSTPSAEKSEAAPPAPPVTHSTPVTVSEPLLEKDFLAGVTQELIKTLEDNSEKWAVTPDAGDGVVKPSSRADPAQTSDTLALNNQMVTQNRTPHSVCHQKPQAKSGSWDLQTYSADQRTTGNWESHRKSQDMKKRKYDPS
RAD54 inh = blocks human RAD54 Holliday junction branch migration; FAM/BHQ fluorescence; 360,000 compounds, 0.14% hits; inhibition, % at 10.4 µM; Q92698;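 active = mean normalized replicate activity at least 40 and at least half of replicates scoring 40 or more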;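 note: 0% = median of neutral control wells and 100% = median of positive control wells; inhibitors cause a drop in the FAM fluorescence signal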
PAX8 reporter = lowers PAX8-driven luciferase in RMG-I cells; RMG-I TPO-luciferase reporter, SteadyGlo, 24 h; inhibition, % at 12.6 µM; 360,000 compounds, 1.2% hits; AID 652154;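 active = mean replicate inhibition at least 60% with every replicate also reaching 60%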;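 note: luciferase light reporting Pax8 driven TPO promoter activity; plate controls were median of neutral control wells for no effect and mitoxantrone controls for full effect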
Starred values were filed as active, the others as inactive; i = inactive; / = not tested or not shown; ! = repeats disagree.

SMILES | FN deposit inh | RAD52 inh | RAD54 inh | PAX8 reporter
COc1cc(NCCCn2cnc3c(OCc4ccccc4)ncnc32)cc(OC)c1OC | -5.2 | -5.1 | 13.2 | -17.6
COc1ccccc1S(=O)(=O)N1CC[C@@H]2[C@@H](CO)Nc3ccc(-c4ccccc4)cc3[C@@H]21 | -1.3 | 25.5 | 0.8 | 70.1*
COC(=O)c1ccccc1COc1cccn2c(N(C)CC3CC3)c(C)nc12 | -1.3 | -5.1 | 9.6 | -4.3
Fc1ccc(-c2nc3ccncc3[nH]2)cc1 | -15.2 | / | -7.1 | -69.7
COc1ccc(-c2cc(-c3ccccc3)c(C#N)c(S(C)=O)n2)cc1 (centres undefined) | -6.5 | / | 7.8 | 75.5*
CCOC(=O)N1CCc2c(sc(NC(=O)C3=COCCO3)c2C(N)=O)C1 | 9.7 | -7.7 | 11.1 | -13.3
CC(C)C(=O)Nc1cccc(COc2ccc(CN(Cc3ccccc3)C(=O)OC(C)(C)C)cc2)c1 | -3.0 | -6.1 | 12.7 | 71.7*
COc1cccc(-c2ccc3c(c2)[C@@H]2[C@@H](CCN2S(=O)(=O)c2cccc(OC)c2)[C@H](CO)N3)c1 | 17.1 | -0.2 | -15.1 | 73.4*
Cc1sc2ncnc(Sc3nnnn3-c3ccc(Cl)cc3)c2c1C | -2.8 | / | -4.5 | 75.1*
CCC(=O)N1CC(=O)N2[C@H](C1)[C@H](c1ccc(C#Cc3cccc(F)c3)cc1)[C@@H]2CO | / | -18.9 | / | /
COc1ccc(CCN2C(=O)CC(N3CCN(C/C=C/c4ccccc4)CC3)C2=O)cc1OC (centres undefined) | -0.5 | -9.3 | / | 6.2
COc1cc(/C=C/C(=O)N2CCCC2)cc(OC)c1OC | 4.6 | / | 2.3 | 6.8
O=C(NCCc1c[nH]c2ccccc12)c1cc([N+](=O)[O-])cc([N+](=O)[O-])c1 | -2.5 | 0.8 | -0.4 | 9.3
COc1ccc(CC2C(=O)NC(C)C(=O)N(C)C3Cc4ccc(cc4)Oc4cc(ccc4O)CC(C(=O)NC(C)C(=O)NC(C)C(=O)N2C)N(C)C3=O)cc1 (centres undefined) | 22.4 | -7.7 | / | 110.0*
COc1cccc2c1C(=O)c1c(O)c3c(c(O)c1C2=O)C[C@@](O)(C(=O)CO)C[C@@H]3O[C@H]1C[C@H](N)[C@H](O)[C@H](C)O1 | -0.7 | i | -94.3 | 103.7*
Cc1ccccc1Cn1cnc2ccccc2c1=O | -4.4 | -16.2 | / | 160.1*
O=C(N/N=C/c1c[nH]c2ccccc12)c1[nH]c2ccc(Br)cc2c1-c1ccccc1 | 18.4 | -11.4 | -2.0 | 94.0*
O=C(Nc1cc(S(=O)(=O)N2CCCCC2)ccc1Cl)c1ccccc1NS(=O)(=O)c1ccc(F)cc1 | -5.3 | -8.8 | / | 93.2*
COc1ccc(/C=N\NC(=O)c2ccccc2OC)cc1COc1c(F)c(F)c(F)c(F)c1F | -2.9 | -10.2 | -1.6 | 64.4*
CN(C)CC/C=C1/c2ccccc2Sc2ccc(Cl)cc21 | -11.0 | 41.4 | 9.4 | -3.2
O=C(Nc1cccc(C(F)(F)F)c1)Nc1nnc([C@H]2C[C@H](O)[C@@H](CO)O2)s1 | -0.3 | 4.5 | 3.6 | -27.0
CCN1C(=O)[C@H]2[C@@H](c3ccc(-c4ccc(F)cc4)c(OC)c3)N3CCC[C@@]3(C(=O)OC)[C@H]2C1=O | -26.9 | -42.6 | 5.4 | -7.2
C=CCN1C(=O)/C(=C/c2ccc(OC(C)=O)c(OCC)c2[N+](=O)[O-])SC1=S | 0.4 | -18.9 | / | 99.6*
Cc1ccc(S(=O)(=O)Nc2ccc3c(c2)CC(=O)N([C@H](C)CO)C[C@H](C)[C@H](CN(C)Cc2ccc(C(F)(F)F)cc2)O3)cc1 | / | / | / | 22.7
CN1c2ccc(C3=CCCCC3)cc2[C@@H]2[C@@H](CCN2C(=O)C2CC2)[C@@H]1CO | 8.1 | 16.4 | / | /
SMILES | FN deposit inh | RAD52 inh | RAD54 inh | PAX8 reporter
O=C(Nc1cc(S(=O)(=O)N2CCCCC2)ccc1O)c1ccccc1NS(=O)(=O)c1ccc(F)cc1 | -3.8 | -6.7 | 11.4 | -4.2
O=c1[nH]cnc2nc(-c3ccccc3)c(-c3ccccc3)nc12 | 9.9 | / | -12.2 | 10.5
C/C(=N\NC(=O)CCC(=O)O)c1c(-c2ccccc2)c2cc(Br)ccc2[nH]c1=O | 1.0 | -4.9 | / | 17.4
C#CC[N+](C)(C)CCCCCCCCCCCC | 10.7 | 33.1 | / | 87.2*
O=c1[nH]cnc2ncc(-c3ccc(O)cc3)nc12 | -3.3 | -9.3 | 2.9 | 68.9*
COC(=O)c1ccc2nc(NC(=O)C(C)(C)C)sc2c1 | 2.8 | -9.5 | / | 13.2
C[C@@H]1CN([C@H](C)CO)C(=O)c2cc(NS(=O)(=O)c3ccc(Cl)cc3)ccc2O[C@@H](C)CCCCO[C@H]1CN(C)C(=O)Nc1ccc(F)cc1 | 0.0 | -16.9 | -4.7 | 66.6*
C#CCOCCOCCOCCNc1nc(N2CCN(C(=O)CCCCCCCCCCNC(=O)Cn3cc(CCCCCN)nn3)CC2)nc(N2CCN(C(=O)CCCCCCCCCCNC(=O)[C@@H](CCSC)n3cc(CCO)nn3)CC2)n1 | / | 52.3* | 0.2 | /
COC(=O)C1=C(C)N(Cc2ccccc2C(F)(F)F)C(=NCc2cc(OC)c(OC)c(OC)c2)NC1c1cccc(Cl)c1 (centres undefined) | -7.7 | 32.6 | / | -12.1
CCOc1cc(CNCc2ccccc2)ccc1OCC(=O)NC1CCCCC1 | 10.2 | 0.4 | -19.6 | 27.4
CN1CCN(c2ccc(NC(=O)c3ccc(Br)o3)cc2)CC1 | 9.7 | 13.4 | -0.8 | -141.1
Cc1nnc(N2CCCC(C(=O)NCc3cccc(F)c3)C2)c2nn(-c3ccccc3)c(C)c12 (centres undefined) | -6.9 | i | 2.6 | 65.1*
CN1c2ccc(-c3ccc(C#N)cc3)cc2[C@H]2[C@H](CCN2S(=O)(=O)c2cccc(F)c2)[C@@H]1CO | 11.7 | 33.7 | 15.2 | 73.0*
O=C(Nc1nc2ccccc2s1)c1cnccn1 | / | / | 3.9 | /
C#CCOCCOCCOCCNc1nc(N2CCN(C(=O)CCCCCCCCCCNC(=O)[C@H](CO)n3cc(CCCSC)nn3)CC2)nc(N2CCN(C(=O)CCCCCCCCCCNC(=O)[C@H](CCCCN)n3cc(CCO)nn3)CC2)n1 | -3.3 | 54.7* | -3.1 | 15.8
C[C@@H]1CN([C@@H](C)CO)S(=O)(=O)c2ccc(C#C[C@@H](C)O)cc2O[C@H]1CN(C)C | -11.6 | 1.7 | 4.6 | 5.4
CCCOc1ccc(F)cc1-c1cc(C(=O)NCCOC)[nH]n1 | 5.3 | -1.7 | -1.5 | 1.0
C[C@@H]1CN([C@H](C)CO)C(=O)c2cc(NC(=O)Nc3ccccc3)ccc2O[C@@H](C)CCCCO[C@H]1CN(C)S(=O)(=O)c1ccc(Cl)cc1 | / | -21.3 | -0.8 | 70.0*

Assay outcomes deposited in PubChem by Broad Institute.
